Screening results as filed in PubChem BioAssay.
ERb coact inh = ER-beta (human) coactivator binding inhibition | actives 1.3% (n = 86,000) | inhibition, % at 25.6 µM | Q92731 | TR-FRET ER-beta LBD / SRC1-Cy5 peptide binding; receptor agonist-loaded with 1 µM estradiol | AID 633;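 active means compounds whose percent inhibition of the receptor-coactivator binding signal exceeds about 50% in the single-dose screen, limit read from the data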;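 further: 0% = receptor plus peptide wells without compound and 100% = peptide-only wells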
ERa coact inh = blocks coactivator binding to human estrogen receptor alpha; P03372; TR-FRET ER-alpha LBD / SRC-1 peptide, estradiol-bound; inhibition, % at 25.6 µM; actives 1.7% (n = 86,000); AID 629; in the data active means inhibition above about 50%;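 further: 0% = receptor plus peptide control and 100% = peptide only without receptor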
Target sequence (P03372 whole entry, looked up, the tested form may be a part): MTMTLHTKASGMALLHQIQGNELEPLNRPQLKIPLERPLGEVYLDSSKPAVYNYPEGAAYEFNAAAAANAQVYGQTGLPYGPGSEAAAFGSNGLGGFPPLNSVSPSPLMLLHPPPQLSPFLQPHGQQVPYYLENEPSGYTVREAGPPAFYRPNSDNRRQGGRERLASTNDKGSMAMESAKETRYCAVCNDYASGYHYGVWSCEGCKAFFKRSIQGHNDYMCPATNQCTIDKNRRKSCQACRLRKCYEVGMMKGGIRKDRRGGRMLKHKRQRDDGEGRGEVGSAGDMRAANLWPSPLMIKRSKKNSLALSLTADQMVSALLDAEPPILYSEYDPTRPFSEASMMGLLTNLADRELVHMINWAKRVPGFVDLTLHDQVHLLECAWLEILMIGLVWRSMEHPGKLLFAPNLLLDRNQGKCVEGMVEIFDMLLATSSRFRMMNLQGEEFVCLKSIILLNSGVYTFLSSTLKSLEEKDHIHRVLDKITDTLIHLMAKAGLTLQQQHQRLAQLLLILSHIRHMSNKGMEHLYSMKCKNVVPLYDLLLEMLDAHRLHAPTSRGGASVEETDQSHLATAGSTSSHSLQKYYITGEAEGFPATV
ERa coact pot = enhances coactivator binding to human estrogen receptor alpha; actives 1.3% (n = 86,000); AID 639; coactivator binding (% of control), % at 25.6 µM; P03372; TR-FRET ERalpha-LBD/SRC-Cy5 coactivator binding, 2 h; 100 = basal binding, no effect; in the data active means activity above about 200%;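 further: binding measured in presence of low estradiol as agonist stimulus; 0% = peptide alone without receptor and 100% = receptor with peptide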
SF-1 act = activates the human nuclear receptor SF-1 | Q13285 | CHO-K1 Gal4-SF-1 LBD luciferase reporter; % increase over DMSO SF-1-specific signal | activation, % at 10 µM | actives 1.9% (n = 65,000) | AID 522;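 active means activation above the mean activation of all tested compounds plus 3 SD, cut at about 50% in these data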
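Material: Transient Gal4-SF-1 LBD reporter, CHO-K1 | Input: 4,000 cells/well | Dosing: One dose, 10 µM compound, 1% DMSO | Incubation: 20 h compound treatment, 37 °C | Detection: SteadyLite luciferase luminescence | Evaluation: Percent activation relative to DMSO median and mock-transfected background | Benchmarks: DMSO-treated SF-1-transfected cells as negative, DMSO-treated mock-transfected cells lacking SF-1 as background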
RORA act = RORA (human) activation; P35398; CHO-K1 Gal4-RORA LBD luciferase reporter, luminescence; percent increase over mock-subtracted basal signal; activation, % at 10 µM; actives 1.5% (n = 65,000); AID 560;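 active means activation above the mean of all tested compounds plus 3 SD, cut at about 49% in these data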;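 further: 0% = DMSO-treated RORA cells and 100% = added signal equal to DMSO minus mock-transfected cells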
PTK2B oligo ant = antagonists of human Pyk2 oligomerization; Q14289; Q293 cells, Pyk2 FERM NanoBiT luminescence; stronger effect = lower value; z-score (the deposit names both 25 µM and 10 µM); actives 0.83% (n = 99,000); AID 1347419;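 active means Z-score of -3 or lower, scaled per plate to the spread of control and sample wells; inactive means z-score above -3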;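 further: negative z-score means lost luminescence so less FERM oligomerization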
* hit, by the source's call; . = no result shown; [ ] = another dose, or the depositor's remark. Sampled rows, rich in hits. Any-hit rate of the full collection: about 4.8%.

SMILES	ERb coact inh	ERa coact inh	ERa coact pot	SF-1 act	RORA act	PTK2B oligo ant
Cc1ccc2nc(SCC(=O)Nc3nnc(SCC(N)=O)s3)[nH]c2c1	.	.	.	.	.	0.99
COc1ccc(C(=O)OCc2cc3cccc(C)c3[nH]c2=O)cc1	32.5	21.4	217.5*[fluorescence artefact?]	12.0	-3.8	0.37
Cn1c(C(=O)Nc2ccc3c(c2)OCO3)cc2c(=O)n(C)c3ccccc3c21	59.5*	76.8*	66.2	-25.1	4.2	.
COc1ccc(NC(=O)c2cc(C3CC3)on2)c(OC)c1	20.3	14.1	89.6	56.3*	18.4	.
O=c1cc(-c2ccccc2)[nH]c2[nH]n(-c3ccccc3)c(=O)c12	-9.3	4.0	122.6	-21.2	9.1	-3.75*
N#Cc1c(N)oc(-c2ccc3c(c2)OCO3)c1-c1ccc2c(c1)OCO2	72.8*	72.7*	30.4	27.2	18.3	-1.42
C=CCn1c(O)c(C(CC)=NCc2cccnc2)c(=O)[nH]c1=O	50.2*	-0.9	111.7	-1.6	6.6	0.27
COC(=O)c1ccc(S(=O)(=O)N(Cc2cc3cc4c(cc3[nH]c2=O)OCO4)C2CCCCC2)cc1	-3.9	4.1	306.1*	-2.3	-4.5	.
CN(C)c1ccc(C(=O)OCC(=O)c2cccs2)cc1	.	.	.	52.5*	7.4	.
CCC(c1nnc(SCC(=O)Nc2nnc(-c3ccccc3)o2)n1Cc1ccccc1)N(C)C (configuration not stated)	-11.2	8.8	122.5	11.2	4.6	-0.11
CC1(C)C(O)=C(c2nc3ccccc3[nH]2)C(=N)N1c1ccccc1	-7.0	-4.4	100.8	.	.	0.63
Cc1cc(C)n(-c2ccc(C(=O)Nc3ccc4c(c3)OCCO4)cc2)n1	.	.	.	34.7	75.3*	0.93
Cc1ccc2nc(N3CCN(C(=O)c4cccs4)CC3)c(C#N)cc2c1	8.6	10.0	178.8	13.9	-12.7	1.49
CCOc1ccccc1C1C(C#N)=C(N)Nc2onc(-c3ccccc3)c21 (configuration not stated)	0.7	-4.0	377.6*	9.5	32.9	-0.64
CCOc1ccc(C2NC(=O)C(C#N)=C(S)N2c2ccc(C)cc2)cc1OC (configuration not stated)	-0.5	-6.4	93.5	.	.	0.78
CCOC(=O)c1sc(-c2ccc(OC)cc2)cc1N	-5.5	-16.1	86.0	62.5*	44.0	0.94
CC(C)=CCC/C(C)=C/CC(C)(C)CNCCN1CCNCC1	-15.4	-0.3	125.5	.	.	.
CC(=O)Nc1coc2ccc(Br)cc12	3.5	0.7	105.7	-7.5	-3.9	0.84
CCC(=O)NC(c1ccc([N+](=O)[O-])cc1)c1c(O)ccc2ccccc12 (configuration not stated)	.	.	.	.	.	-3.15*
CC(C)(C)n1ncc2c(=O)n(CC(=O)c3ccc(Cl)cc3)cnc21	-6.7	-42.2	97.7	87.4*	59.1*	1.1
CCCSc1nnc(Nc2ccccc2C)s1	0.5	-5.1	97.5	.	.	-0.24
CCOc1c(Cl)cc(C(=O)Nc2ccccc2C(=O)O)cc1Cl	.	.	.	.	.	-4.05*
Cc1cc2cc(CNC(=O)Nc3cccc(Cl)c3)ccc2n1C	14.6	20.0	214.6*[fluorescence artefact?]	.	.	.
Cc1cc(C)nc(NS(=O)(=O)c2ccc(NC(=O)c3ccco3)cc2)n1	68.8*[fluorescence artefact?]	-5.3	102.5	-8.1	16.4	0.97
C/C(N)=C(/C#N)C(=O)CSc1nnc(Nc2c(C)cccc2C)s1	92.6*[fluorescence artefact?]	86.7*[fluorescence artefact?]	15.7	-14.2	-2.1	-0.47
SMILES	ERb coact inh	ERa coact inh	ERa coact pot	SF-1 act	RORA act	PTK2B oligo ant
Cc1nc2ccc(NC(=O)Cc3cccs3)cc2s1	44.1	61.6*[fluorescence artefact?]	59.8	79.6*	53.4*	-0.24
Fc1ccc(Sc2nc(-c3ccccc3)nnc2C(F)(F)F)cc1	.	.	.	.	.	-0.86
COc1ccc(-c2nc(SCc3ccccc3)n(C(=O)c3ccco3)n2)cc1	.	.	.	.	.	0.06
CC(=O)c1ccc(S(=O)(=O)N(Cc2cc3cc4c(cc3[nH]c2=O)OCCO4)CC2CCCO2)cc1 (configuration not stated)	-5.5	-2.5	111.3	43.4	27.4	0.12
CCOC(=O)C1=c2s/c(=C\c3cccnc3)c(=O)n2C(N)=C(C(=O)OC)C1c1cccnc1 (configuration not stated)	-14.6	44.9	89.3	.	.	-0.62
COc1ccc(-n2ncc3c(NCC4CCCO4)ncnc32)cc1 (configuration not stated)	-10.2	-5.0	107.6	.	.	-0.77
Cc1ccc(C(=O)Nc2cccc(N(C)S(C)(=O)=O)c2)cc1S(=O)(=O)Nc1ccccc1	.	.	.	.	.	-3.12*
